Measurements reported in ChEMBL document CHEMBL5385958, “Psammaplin A and Its Analogs Attenuate Oxidative Stress in Neuronal Cells through Peroxisome Proliferator-Activated Receptor γ Activation” (J Nat Prod, 2024).
Calls of active or inactive are those of the source. The calls are words filed in the database; no cut-off is given here.

What was measured:
SH-SY5Y [1] = assay: Inhibition of mPTP opening in human SH-SY5Y cells assessed as decrease in cyclophilin D protein expression at 0.001 uM incubated for 6 hrs by Western blot analysis; format: cell-based
Outline: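 15 μg cytosolic protein run on 4–20% SDS-PAGE, probed with anti-cyclophilin antibody 1:1000, bands normalized to actin. Three replicates in duplicate; percentage of untreated or H2O2 control.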

SH-SY5Y [2] = assay: Cytotoxicity against human SH-SY5Y cells assessed as reduction in cell viability at 0.001 to 1 uM incubated for 24 hrs by MTT assay; format: toxicity, cell-based; conditions: dose 0.001-1 µM
Outline: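 MTT viability of SH-SY5Y cells (5 × 10^4/well) after 24 h exposure to 0.001, 0.01, 0.1 and 1 μM. 500 μg/mL MTT for 1 h at 37 °C after Locke's buffer wash; SDS solubilization; absorbance at 595 nm with 1 mg/mL saponin blank subtracted. DMSO vehicle below 0.5%. Triplicate, three independent times.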

SH-SY5Y [3] = assay: Antioxidant activity in human SH-SY5Y cells assessed as reversal of H2O2 induced mitochondrial membrane depolarization at 0.001 to 0.1 uM incubated for 6 hrs by TMRM staining based microplate reader analysis; format: functional, cell-based; conditions: dose 0.001-0.1 µM
Outline: (§1)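 SH-SY5Y cells (5 × 10^4/well) cotreated with agent and 150 μM H2O2 for 6 h, then loaded with 1 μM TMRM for 30 min at 37 °C. Cells lysed with 50% H2O/DMSO; fluorescence read at 535/590 nm. Vitamin E 25 μM as positive control. Data expressed as percentage of untreated control cells. Triplicate, three independent times.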

SH-SY5Y [4] = assay: Inhibition of H2O2 induced ROS release in human SH-SY5Y cells at 1 uM incubated for 6 hrs by carboxy-H2DCFDA staining based assay; format: functional; design: scale not given: the % may be the effect or the level left
Outline: (§2)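 ROS measurement: SH-SY5Y cells exposed to agent and 150 μM H2O2 for 6 h, washed with serum-free medium and loaded with 20 μM carboxy-H2DCFDA for 1 h at 37 °C, then PBS for 30 min. Fluorescence read by plate reader. Vitamin E 25 μM as positive control. Triplicate, three independent times; percentage of untreated control.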

SH-SY5Y [5] = assay: Antioxidant activity in human SH-SY5Y cells assessed as recovery of H2O2 decreased GSH level at 1 uM incubated for 30 min by fluorescence based microplate reader assay relative to control (reference value: 83 +/- 2%); format: functional; design: scale not given: the % may be the effect or the level left; conditions: 0.5 h
[6] = biological target: T1, Peroxisome proliferator-activated receptor gamma (Homo sapiens) (UniProt P37231); assay: Activation of PPARgamma in human SH-SY5Y cells assessed as increase in Nrf2 mRNA expression level at 0.001 uM incubated for 6 hrs by qPCR analysis; format: cell-based; conditions: filed as activator
T1 sequence (whole entry): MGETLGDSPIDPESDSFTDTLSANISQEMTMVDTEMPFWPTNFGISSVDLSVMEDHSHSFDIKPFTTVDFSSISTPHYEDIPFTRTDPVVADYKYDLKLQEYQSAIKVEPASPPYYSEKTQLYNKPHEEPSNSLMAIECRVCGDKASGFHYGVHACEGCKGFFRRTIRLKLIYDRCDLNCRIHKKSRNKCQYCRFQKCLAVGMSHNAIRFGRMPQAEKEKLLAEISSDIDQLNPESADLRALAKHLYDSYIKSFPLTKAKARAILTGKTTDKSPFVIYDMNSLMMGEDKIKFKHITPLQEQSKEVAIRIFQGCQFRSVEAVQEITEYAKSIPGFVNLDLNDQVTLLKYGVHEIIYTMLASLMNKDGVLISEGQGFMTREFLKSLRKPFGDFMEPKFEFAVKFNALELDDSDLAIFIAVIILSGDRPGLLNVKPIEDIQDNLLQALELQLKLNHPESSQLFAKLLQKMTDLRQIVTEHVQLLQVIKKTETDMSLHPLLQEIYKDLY
Outline: (§3)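 SH-SY5Y cells (1 × 10^6/well, 24 h attachment) exposed to test agent alone for 6 h. RNA extracted, cDNA made with oligo-dT primers, SYBR Green qPCR for CAT, GPx1, Nrf2 or SOD1. Expression normalized to RPLP0 and calculated by ΔΔCt against untreated control calibrator. Three independent replicates performed in triplicate; rosiglitazone 10 μM as positive control.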

[7] = biological target: T1, Peroxisome proliferator-activated receptor gamma (Homo sapiens); assay: Activation of PPARgamma in H2O2 induced human SH-SY5Y cells assessed as increase in glutathione peroxidase 1 mRNA expression incubated for 6 hrs by qPCR analysis; format: cell-based; conditions: filed as activator
Outline: (§4)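 qPCR on SH-SY5Y cells (1 × 10^6/well, attached 24 h) given test agent together with 150 μM H2O2 for 6 h. Total RNA extracted, reverse transcribed with oligo-dT, amplified with SYBR Green and gene-specific primers (CAT, SOD1, GPx1). RPLP0 used as internal normalizer; ΔΔCt relative to H2O2-control calibrator. Three independent replicates in triplicate; rosiglitazone 10 μM as positive control.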

[8] = biological target: T1, Peroxisome proliferator-activated receptor gamma (Homo sapiens); assay: Activation of PPARgamma in human SH-SY5Y cells at 1 uM incubated for 6 hrs relative to control; format: cell-based; conditions: filed as activator
Outline: (§5)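 Nuclear extracts from SH-SY5Y cells (1 × 10^6/well) treated 6 h with 0.001–1 μM agent; rosiglitazone 10 μM as positive control. PPARγ DNA-binding activity measured by ELISA-type transcription factor kit. Absorbance corrected by Bradford protein content and expressed as percentage of control cells. Three independent experiments.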

[9] = biological target: T1, Peroxisome proliferator-activated receptor gamma (Homo sapiens); assay: Activation of PPARgamma in H2O2 induced human SH-SY5Y cells assessed as increase in PPARgamma nucleus translocation incubated for 6 hrs by Western blot analysis; format: cell-based; conditions: filed as activator
Outline: (§6)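 Western blot on SH-SY5Y cells (1 × 10^6/well) treated 6 h, with or without 150 μM H2O2. Hypotonic lysis gave cytosolic fraction; nuclear extraction buffer gave nuclear fraction. 10 μg nuclear or 15 μg cytosolic protein per lane, anti-PPARγ 1:1000. Bands normalized to lamin B1 (nuclear) or actin (cytosolic); translocation expressed as nuclear/cytosolic ratio. Three replicates in duplicate.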

[10] = biological target: T1, Peroxisome proliferator-activated receptor gamma (Homo sapiens); assay: Activation of PPARgamma in human SH-SY5Y cells assessed as increase in PPARgamma nucleus translocation at 0.001 uM incubated for 6 hrs by Western blot analysis; format: cell-based; conditions: filed as activator; outline: as §6
[11] = biological target: T1, Peroxisome proliferator-activated receptor gamma (Homo sapiens); assay: Activation of PPARgamma in human SH-SY5Y cells assessed as increase in glutathione peroxidase 1 mRNA expression incubated for 6 hrs by qPCR analysis; format: cell-based; conditions: filed as activator; outline: as §3
SH-SY5Y [12] = assay: Antioxidant activity in human SH-SY5Y cells assessed as protection against H2O2 induced loss of cell viability at 0.001 to 0.1 uM incubated for 6 hrs in presence of H2O2 by MTT assay; format: functional, cell-based; conditions: dose 0.001-0.1 µM
Outline: (§7)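 Neuroprotection by MTT: SH-SY5Y cells (5 × 10^4/well) cotreated 6 h with agent plus 150 μM H2O2; vitamin E 25 μM as positive control. Cells washed with Locke's buffer, given 500 μg/mL MTT for 1 h at 37 °C, solubilized with 5% SDS, absorbance read at 595 nm. Saponin 1 mg/mL death control subtracted. Triplicate, three independent times.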

[13] = biological target: T1, Peroxisome proliferator-activated receptor gamma (Homo sapiens); assay: Activation of PPARgamma in H2O2 induced human SH-SY5Y cells assessed as increase in catalase mRNA expression level incubated for 6 hrs by qPCR analysis; format: cell-based; conditions: filed as activator; outline: as §4
SH-SY5Y [14] = assay: Inhibition of mPTP opening in human SH-SY5Y cells assessed as increase in calcein fluorescence signal by flow cytometry analysis relative to control; format: cell-based; conditions: dose or concentration not given here
Outline: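 mPTP assay: detached SH-SY5Y cells in PBS with 0.6 mM CaCl2 loaded with calcein-AM for 15 min at 37 °C. 0.4 mM CoCl2 plus 0.001 μM agent added for 15 min, then 1 mM TBHP for 3 min.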

SH-SY5Y [15] = assay: Inhibition of H2O2 induced ROS release in human SH-SY5Y cells at 0.001 to 1 uM incubated for 6 hrs by carboxy-H2DCFDA staining based assay; format: functional; design: scale not given: the % may be the effect or the level left; conditions: dose 0.001-1 µM; outline: as §2
SH-SY5Y [16] = assay: Antioxidant activity in human SH-SY5Y cells assessed as recovery of H2O2 decreased GSH level at 0.001 to 1 uM incubated for 30 min by fluorescence based microplate reader assay; format: functional, cell-based; conditions: dose 0.001-1 µM
[17] = biological target: T1, Peroxisome proliferator-activated receptor gamma (Homo sapiens); assay: Activation of PPARgamma in human SH-SY5Y cells assessed as transcription activity at 0.001 to 0.1 uM incubated for 6 hrs; format: cell-based; conditions: filed as activator, dose 0.001-0.1 µM; outline: as §5
[18] = biological target: T1, Peroxisome proliferator-activated receptor gamma (Homo sapiens); assay: Activation of PPARgamma in human SH-SY5Y cells assessed as increase in superoxide dismutase 1 mRNA expression at 0.001 uM incubated for 6 hrs by qPCR analysis; format: cell-based; conditions: filed as activator; outline: as §3
SH-SY5Y [19] = assay: Antioxidant activity in human SH-SY5Y cells assessed as protection against H2O2 induced loss of cell viability at 0.001 uM incubated for 6 hrs in presence of H2O2 by MTT assay (reference value: 76 +/- 4%); format: functional; outline: as §7
SH-SY5Y [20] = assay: Antioxidant activity in human SHSY-5Y cells assessed as protection against H2O2 induced loss of cell viability at 0.01 uM incubated for 6 hrs in presence of H2O2 by MTT assay (reference value: 76 +/- 4%); format: functional; outline: as §7
SH-SY5Y [21] = assay: Antioxidant activity in human SH-SY5Y cells assessed as reversal of H2O2 induced mitochondrial membrane depolarization at 0.001 uM incubated for 6 hrs by TMRM staining based microplate reader analysis (reference value: 76 +/- 2%); format: functional; outline: as §1
SH-SY5Y [22] = assay: Inhibition of H2O2 induced ROS release in human SH-SY5Y cells at 0.001 uM incubated for 6 hrs by carboxy-H2DCFDA staining based assay; format: functional; design: scale not given: the % may be the effect or the level left; outline: as §2
SH-SY5Y [23] = assay: Antioxidant activity in human SH-SY5Y cells assessed as protection against H2O2 induced loss of cell viability at 25 uM incubated for 6 hrs in presence of H2O2 by MTT assay; format: functional, cell-based; outline: as §7
SH-SY5Y [24] = assay: Inhibition of H2O2 induced ROS release in human SH-SY5Y cells at 25 uM incubated for 6 hrs by carboxy-H2DCFDA staining based assay; format: functional, cell-based; design: scale not given: the % may be the effect or the level left; outline: as §2

Molecule	inhibition (SH-SY5Y [1])	Activity (SH-SY5Y [2])	Activity (SH-SY5Y [3])	Activity (SH-SY5Y [4]) [%]	Activity (SH-SY5Y [5]) [%]	Activity [6]	Activity [7]	Activity [9] [%]	Activity [10] [%]	Activity [11]	Activity (SH-SY5Y [12])	Activity [13]	inhibition (SH-SY5Y [14]) [%]	further results
O=C(NCCSSCCNC(=O)/C(Cc1cc(O)c(O)c(Br)c1)=N\O)/C(Cc1ccc(O)c(Br)c1)=N\O	inactive	Non-Toxic	Active	99	117	Active	Active	177	151	Active	Active	Active		Activity [8]: 130%
CC(C)(C)OO													54	
CN(CCOc1ccc(CC2SC(=O)NC2=O)cc1)c1ccccn1 (centres undefined)								139						
O=C(NCCSSCCNC(=O)/C(Cc1cc(Br)c(O)c(-c2cc(C/C(=N\O)C(=O)NCCSSCCNC(=O)/C(Cc3ccc(O)c(Br)c3)=N/O)cc(Br)c2O)c1)=N/O)/C(Cc1ccc(O)c(Br)c1)=N/O [BISAPRASIN]	inactive	Non-Toxic	Active			Active	Active		180	Active	Active	Active	92	Activity (SH-SY5Y [15]): 87%; Activity (SH-SY5Y [16]): Active; Activity [17]: Active; Activity [18]: Active
O=C(NCCSSCCNC(=O)/C(Cc1ccc(O)c(Br)c1)=N/O)/C(Cc1ccc(O)c(Br)c1)=N/O [PSAMMAPLIN A]	inactive	Non-Toxic		96	120	Active	Active	150	136	Active				Activity (SH-SY5Y [19]): 100%; Activity (SH-SY5Y [20]): 96%; Activity (SH-SY5Y [21]): 100%; Activity (SH-SY5Y [22]): 101%
VITAMIN E														Activity (SH-SY5Y [23]): 106%; Activity (SH-SY5Y [24]): 101%
